Consider 6 compounds from ChEMBL document CHEMBL1157135, “Synthesis and structure-activity relationships of potent 4-fluoro-2-cyanopyrrolidine dipeptidyl peptidase IV inhibitors” (Bioorg Med Chem, 2008).

A word on the IC50: it is the concentration that gives 50% inhibition. Higher therefore signals weaker potency in that assay.

The nature of data set [1]: Chemical stability in aqueous buffer solution at pH 6.8 after 6 hrs. It counts as physicochemical. The following applies: read-out: Stability. Summed up:
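Residual amount determined by reverse-phase HPLC (UV 210 nm, acetonitrile–H2O buffer elution at 1.0 mL/min) after 6 h incubation at 37 °C in pH 6.8 aqueous buffer; dihydrochloride salt used for one reference compound.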

Data set [2] in a line: Drug level in Wistar rat plasma at 1 mg/kg, po after 2 hrs. It counts as ADME, organism-based. On the set-up: dose 1 mg/kg, route oral. The following applies: read-out: Drug uptake. Summed up: (§1)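 Male Wistar rats, 8 weeks old, fasted overnight; single oral dose 1 mg/kg as aqueous solution. Jugular vein blood (200 µL) at 0.5, 1, 2, 6 h; plasma deproteinized with acetonitrile, supernatant analysed by LC–MS/MS (C18 column, ammonium acetate/acetonitrile eluent, ESI).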

Data set [3] can be described thus: Drug level in Wistar rat plasma at 1 mg/kg, po after 0.5 hr. Further details: dose 1 mg/kg, route oral. It counts as ADME, organism-based. The following applies: read-out: Drug uptake. Summed up:
as §1

Data set [4] can be described thus: Drug level in Wistar rat plasma at 1 mg/kg, po after 1 hr. The format is ADME, organism-based. On the set-up: dose 1 mg/kg, route oral. The following applies: read-out: Drug uptake. Summed up: as §1
Data set [5] is described as follows: Drug level in Wistar rat plasma at 1 mg/kg, po after 6 hrs. It counts as ADME, organism-based. The conditions noted are these: read-out: Drug uptake. Further details: dose 1 mg/kg, route oral. Summed up: as §1
Another data set concerns the target Dipeptidyl peptidase 4 (Homo sapiens, UniProt P27487). It counts as cell-free, Plasma.
Data set [6] has as its system Rattus norvegicus. In words: Inhibition of DPP4 activity in Zucker fatty rat plasma at 0.1 mg/kg, po after 15 mins by OGTT. The format is functional, organism-based. On the set-up: dose 0.1 mg/kg. Summed up:
(§2)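 Male Zucker fatty rats (lean controls), 10 weeks, fasted overnight, n = 6. Compound in distilled water given orally (0.1 or 0.3 mg/kg) 30 min before oral glucose 2 g/kg. Orbital sinus blood under ether anesthesia at set times; plasma glucose, insulin and DPP-IV activity measured. Mean ± SE; Dunnett's or Student's t-test vs vehicle.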

In data set [7] the test system is Rattus norvegicus. As to the kind of experiment: Inhibition of DPP4 activity in Zucker fatty rat plasma at 0.1 mg/kg, po upto 120 mins by OGTT. It counts as functional, organism-based. Further details: dose 0.1 mg/kg. Summed up: as §2
In data set [8] the test system is Rattus norvegicus. In words: Increase in insulin secretion in Zucker fatty rat plasma at 0.3 mg/kg, po after 30 mins by OGTT. It counts as functional, organism-based. Further details: dose 0.3 mg/kg. Summed up: as §2
Data set [9] concerns Rattus norvegicus. In words: Inhibition of DPP4 activity in Zucker fatty rat plasma at 0.3 mg/kg, po upto 120 mins by OGTT. The format is functional, organism-based. Further details: dose 0.3 mg/kg. Summed up: as §2
Data set [10] concerns Rattus norvegicus. In words: Increase in insulin secretion in Zucker fatty rat plasma at 0.1 mg/kg, po after 30 mins by OGTT. It counts as functional, organism-based. Further details: dose 0.1 mg/kg. Summed up:
as §2

For data set [11], the system named is Rattus norvegicus. In words: Inhibition of DPP4 activity in Zucker fatty rat plasma at 0.3 mg/kg, po after 15 mins by OGTT. The format is functional, organism-based. Further details: dose 0.3 mg/kg. Summed up: as §2
The subject of data set [12] is Rattus norvegicus. As to the kind of experiment: Reduction of hyperglycemia in Zucker fatty rat at 0.3 mg/kg, po by after 30 mins OGTT. The format is functional, organism-based. On the set-up: dose 0.3 mg/kg. Summed up:
as §2

Data set [13] concerns Rattus norvegicus. In words: Reduction of hyperglycemia in Zucker fatty rat at 0.1 mg/kg, po after 30 mins by OGTT. The format is functional, organism-based. On the set-up: dose 0.1 mg/kg. Summed up:
as §2

Molecules are shown by their SMILES. Activity calls are given as the source filed them. The rule behind the calls is not given here.

Dipeptidyl peptidase 4, sequence (P27487 whole entry): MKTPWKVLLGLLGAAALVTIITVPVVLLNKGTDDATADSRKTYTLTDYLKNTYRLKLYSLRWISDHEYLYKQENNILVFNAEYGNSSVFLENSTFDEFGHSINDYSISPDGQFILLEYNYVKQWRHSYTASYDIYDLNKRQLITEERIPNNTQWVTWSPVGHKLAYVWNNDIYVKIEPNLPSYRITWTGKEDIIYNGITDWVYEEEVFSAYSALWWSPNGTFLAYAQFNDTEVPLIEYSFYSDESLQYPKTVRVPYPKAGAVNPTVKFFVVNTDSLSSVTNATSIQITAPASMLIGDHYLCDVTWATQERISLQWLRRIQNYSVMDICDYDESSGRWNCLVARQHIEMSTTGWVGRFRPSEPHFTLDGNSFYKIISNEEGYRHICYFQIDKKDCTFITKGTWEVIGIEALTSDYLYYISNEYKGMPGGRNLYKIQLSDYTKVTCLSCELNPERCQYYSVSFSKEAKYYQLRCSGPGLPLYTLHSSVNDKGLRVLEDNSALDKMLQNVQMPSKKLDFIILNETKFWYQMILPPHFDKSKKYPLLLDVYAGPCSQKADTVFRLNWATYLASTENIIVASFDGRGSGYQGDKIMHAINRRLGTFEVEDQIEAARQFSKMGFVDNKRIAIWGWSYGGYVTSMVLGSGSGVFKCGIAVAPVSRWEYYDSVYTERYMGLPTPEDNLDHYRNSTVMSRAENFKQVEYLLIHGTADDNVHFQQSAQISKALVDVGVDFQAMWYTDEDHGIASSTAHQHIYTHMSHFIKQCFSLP

As for `CC[C@H](C)[C@@H](N)C(=O)N1C[C@@H](F)C[C@H]1C#N`, the remaining at 6 h in [1] worked out at 70%. The concentration at 2 h in [2] was 5 ng/mL. For the same compound, in data set [3], the concentration at 0.5 h came to 195 ng/mL. Moreover, the concentration at 1 h in [4] came to 24 ng/mL. For the same compound, in [5], the concentration at 6 h came out at 1 ng/mL.

On Dipeptidyl peptidase 4, `C#CC(CC)(CC)NCC(=O)N1C[C@@H](F)C[C@H]1C#N` registered an IC50 above 316 nM.

As for `CC(C)CNCC(C)(C)NCC(=O)N1C[C@@H](F)C[C@H]1C#N`, on Dipeptidyl peptidase 4, the IC50 is above 316 nM.

Take `N#Cc1ccc(NCCNCC(=O)N2C[C@@H](F)C[C@H]2C#N)nc1`: the remaining at 6 h in data set [1] worked out at 86%.

Turning to `N#Cc1ccc(NCCNCC(=O)N2C[C@@H](F)C[C@H]2C#N)nc1.O=C(O)/C=C\C(=O)O`, the concentration at 2 h in [2] came to 8 ng/mL. Also, the concentration at 0.5 h in data set [3] is 157 ng/mL. Further, in [4], the concentration at 1 h amounted to 62 ng/mL. The concentration at 6 h in data set [5] was found to be 6 ng/mL.

Take `CC(C)(CO)NCC(=O)N1C[C@@H](F)C[C@H]1C#N`: the remaining at 6 h in [1] was 96%. The result in the data set on Rattus norvegicus [6], in the data set with Rattus norvegicus [7], in the data set with Rattus norvegicus [8], in the data set on Rattus norvegicus [9], in the data set with Rattus norvegicus [10] and in the data set on Rattus norvegicus [11] was Active. Further, the result in the data set on Rattus norvegicus [12] and in the data set on Rattus norvegicus [13] was Active. Besides, the concentration at 2 h in data set [2] amounted to 168 ng/mL. In data set [3], the concentration at 0.5 h was determined as 355 ng/mL. In data set [4], the concentration at 1 h stood at 274 ng/mL. Also, the concentration at 6 h in data set [5] was determined as 31 ng/mL.
